Data set [1] is described as follows: AUCt in HIV-infected human plasma at 800 mg qd for 10 days administered in fasted condition on day 10 by HPLC with fluorescence detector. In kind it is ADME, cell-free. The gist of the method: (§1)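 Day-10 fasted serial sampling 0–24 h after oral 800 mg once daily. Plasma from two centrifugations (390 × g, 1,090 × g, 10 min), stored −80°C; liquid-liquid extraction with tert-butyl methyl ether; HPLC C18, phosphate buffer (25 mM, pH 3)-acetonitrile, fluorescence ex 299/em 396 nm, linear 10–5,000 ng/ml. Noncompartmental: AUCτ linear trapezoidal, Cmax/Cτ by inspection, λz from terminal log-linear regression.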

Data set [2] can be described thus: AUCt in HIV-infected human PBMC at 800 mg qd for 10 days administered in fasted condition on day 10 by LC-MS/MS analysis. It is filed as ADME, cell-based. The gist of the method:
(§2)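 EDTA blood kept 4°C, processed within 1 h; PBMCs isolated on Ficoll gradient, washed with 0.9% NaCl, pellet stored −80°C. LC-MS/MS, calibration 0.4–150 ng/ml lysate; cell number by DNA detection. Noncompartmental analysis; AUCτ linear trapezoidal; geometric mean (range).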

Data set [3] can be described thus: Cmax in HIV-infected human plasma at 800 mg qd for 10 days administered in fasted condition on day 10 by HPLC with fluorescence detector. In kind it is ADME, organism-based. The arrangement: dose 800 mg. The gist of the method:
as §1

Data set [4] in a line: Cmax in HIV-infected human PBMC at 800 mg qd for 10 days administered in fasted condition on day 10 by LC-MS/MS analysis. It is filed as ADME, organism-based. The arrangement: dose 800 mg. The gist of the method: as §2
Data set [5] is described as follows: Drug concentration at the end of dosing interval in HIV-infected human plasma at 800 mg qd for 10 days administered in fasted condition on day 10 by HPLC with fluorescence detector. In kind it is ADME, cell-free. As to conditions: read-out: Ctau. The gist of the method:
as §1

The nature of data set [6]: Drug concentration at the end of dosing interval in HIV-infected human PBMC at 800 mg qd for 10 days administered in fasted condition on day 10 by LC-MS/MS analysis. In kind it is ADME, cell-based. As to conditions: read-out: Ctau. Put shortly: as §2
Data set [7] in a line: Terminal phase half life in HIV-infected human plasma at 800 mg qd for 10 days administered in fasted condition on day 10 by HPLC with fluorescence detector. It is filed as ADME, cell-free. The following applies: read-out: beta t1/2 (converted). Put shortly: as §1
The nature of data set [8]: Terminal phase half life in HIV-infected human PBMC at 800 mg qd for 10 days administered in fasted condition on day 10 by LC-MS/MS analysis. It is filed as ADME, cell-based. As to conditions: read-out: beta t1/2 (converted). Put shortly:
as §2

The test system of data set [9] is PBMC. In words: Intracellular compound distribution in ratio in HIV-infected human PBMC at AUCt by LC-MS/MS analysis. It is filed as ADME, cell-based. Put shortly: (§3)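 Intracellular distribution ratio: PBMC concentration (LC-MS/MS) divided by plasma concentration (HPLC-fluorescence), computed per patient for AUCτ, Cmax and Cτ from day-10 fasted 0–24 h profiles after 800 mg once daily; reported as median (range).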

Data set [10] deals with PBMC. In words: Intracellular compound distribution in ratio in HIV-infected human PBMC at Cmax by LC-MS/MS analysis. It is filed as ADME, cell-based. The gist of the method: as §3
In data set [11] the test system is PBMC. In words: Intracellular compound distribution in ratio in HIV-infected human PBMC at Ctau by LC-MS/MS analysis. In kind it is ADME, cell-based. The gist of the method:
as §3

The subject of data set [12] is Homo sapiens. In words: Toxicity in HIV-infected human at 800 mg qd for 10 days administered in fasted condition on day 10. It is filed as organism-based. As to conditions: in vivo, 240 h. Put shortly: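 Safety assessed on days 0 and 10 by clinical evaluation and laboratory tests (blood counts, chemistry) during 800 mg once-daily oral dosing added to ongoing antiretroviral therapy.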

Turning to `Cc1nnc(C(=O)NC(C)(C)c2nc(C(=O)NCc3ccc(F)cc3)c(O)c(=O)n2C)o1` [RALTEGRAVIR], the AUC(0-t) at 240 h in data set [1] was 12200 ng·h/mL; in data set [2], 909 ng·h/mL. The Cmax was determined as 2640 ng/mL in data set [3] and 199 ng/mL in data set [4]. Also, the concentration at 240 h is 89 ng/mL in data set [5] and 7 ng/mL in [6]. In addition, the half-life was 16 h in data set [7] and 11.2 h in data set [8]. Also, the Ratio in data set [9] worked out at 0.07; in data set [10], 0.08; in data set [11], 0.18. In [12], the Activity entry is listed as “Non-toxic”.

Source of the values: ChEMBL document CHEMBL1687825, “Plasma and intracellular (peripheral blood mononuclear cells) pharmacokinetics of once-daily raltegravir (800 milligrams) in HIV-infected patients” (Antimicrob Agents Chemother, 2011).
